One block for each compound: values may come before it.
Columns and labels:
[1] = system: B16-F10; experiment: Cytotoxicity against mouse B16-F10 cells assessed as reduction in cell viability measured after 48 hrs by MTT assay; type: functional, cell-based; details: B16-F10, 48 h
How it was run: (§1)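 Cells kept in medium with 10% FBS and 1% antibiotic–antimycotic at 37 °C, 5% CO2. Seeded at 3000–4000 cells/well, grown overnight, then given fresh medium with a range of concentrations (diluted from 10 mM DMSO stocks) for 48 h. MTT (0.5 mg/mL) added for 3–4 h at 37 °C. Formazan dissolved in DMSO and absorbance read at 570 nm.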

[2] = system: A549; experiment: Cytotoxicity against human A549 cells assessed as reduction in cell viability measured after 48 hrs by MTT assay; type: functional, cell-based; details: A549, 48 h; how it was run: as §1
[3] = system: SK-MEL-28; experiment: Cytotoxicity against human SK-MEL-28 cells assessed as reduction in cell viability measured after 48 hrs by MTT assay; type: functional, cell-based; details: SK-MEL-28, 48 h; how it was run: as §1
[4] = system: HCT-116; experiment: Cytotoxicity against human HCT-116 cells assessed as reduction in cell viability measured after 48 hrs by MTT assay; type: functional, cell-based; details: HCT-116, 48 h; how it was run: as §1
[5] = Cytotoxicity against human BEAS-2B cells assessed as reduction in cell viability measured after 48 hrs by MTT assay; type: toxicity, cell-based; how it was run: as §1
[6] = molecular target: Tubulin (Homo sapiens) (UniProt P68371+Q9H4B7+P0DPH7+P68366+Q13509+Q71U36+P04350+Q3ZCM7+P07437+P68363+Q9BQE3+Q6PEY2+Q13885+Q9BVA1+Q9BUF5); experiment: Inhibition of tubulin polymerization (unknown origin) at 3 uM measured after 1 hr relative to control; type: protein-complex assay
How it was run: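 Fluorescence-based tubulin polymerization kit: tubulin, GTP and tubulin glycerol buffer mixed and added to compound (from 10x stocks), enhancer and inhibitor reference standards, and blanks in a plate prewarmed to 37 °C. Read kinetically for 1 h at ex 360/em 450 nm.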

[7] = system: SK-MEL-28; experiment: Induction of cell cycle arrest in human SK-MEL-28 cells assessed as accumulation of cells at G0/G1 phase at 4.13 uM incubated for 48 hrs by flow cytometry (reference value: 79.59%); type: functional
[8] = system: SK-MEL-28; experiment: Induction of cell cycle arrest in human SK-MEL-28 cells assessed as accumulation of cells at S phase at 4.13 uM incubated for 48 hrs by flow cytometry (reference value: 6.34%); type: functional
[9] = system: SK-MEL-28; experiment: Induction of cell cycle arrest in human SK-MEL-28 cells assessed as accumulation of cells at G2/M phase at 4.13 uM incubated for 48 hrs by flow cytometry (reference value: 13.14%); type: functional

Compound: CCc1ccccc1-n1nc(-c2cn(CC)c3ccc(OC)cc23)cc1/N=C1/NC(=O)CS1
IC50 [1]: > 50 µM | IC50 [2]: 24.2 µM | IC50 [3]: 26.8 µM | IC50 [4]: 45.8 µM

Compound: CCn1cc(-c2cc(/N=C3/NC(=O)CS3)n(-c3cccc(Cl)c3)n2)c2cc(OC)ccc21
IC50 [1]: 36.4 µM | IC50 [2]: 16.9 µM | IC50 [3]: > 50 µM | IC50 [4]: 14.8 µM

Compound: CCc1ccccc1-n1nc(-c2cn(Cc3ccccc3)c3ccccc23)cc1/N=C1/NC(=O)CS1
IC50 at 48 h [5]: 27.4 µM | IC50 [1]: > 50 µM | IC50 [2]: 36.5 µM | IC50 [3]: 33.8 µM | IC50 [4]: 35.8 µM

Compound: CCn1cc(-c2cc(/N=C3/NC(=O)CS3)n(-c3cccc(Cl)c3)n2)c2cc(Br)ccc21
IC50 [1]: > 50 µM | IC50 [2]: > 50 µM | IC50 [3]: 31.4 µM | IC50 [4]: > 50 µM

Compound: COc1ccc2c(c1)c(-c1cc(/N=C3/NC(=O)CS3)n(-c3cccc(Cl)c3)n1)cn2C
IC50 [1]: 23.4 µM | IC50 [2]: > 50 µM | IC50 [3]: > 50 µM | IC50 [4]: 22.2 µM

Compound: CCn1cc(-c2cc(/N=C3/NC(=O)CS3)n(-c3ccc(Cl)cc3)n2)c2ccccc21
IC50 at 48 h [5]: > 50 µM | IC50 [1]: > 50 µM | IC50 [2]: 38.7 µM | IC50 [3]: 29.7 µM | IC50 [4]: 37.9 µM

Compound: CCc1ccccc1-n1nc(-c2cn(C)c3ccc(OC)cc23)cc1/N=C1/NC(=O)CS1
IC50 at 48 h [5]: > 50 µM | IC50 [1]: > 50 µM | IC50 [2]: > 50 µM | IC50 [3]: 28 µM | IC50 [4]: 34.1 µM

Compound: O=C1CS/C(=N\c2cc(-c3c[nH]c4ccccc34)nn2-c2ccc(Cl)cc2)N1
IC50 [1]: > 50 µM | IC50 [2]: 16.4 µM | IC50 [3]: 12.8 µM | IC50 [4]: 13.8 µM

Compound: COc1ccc2[nH]cc(-c3cc(/N=C4/NC(=O)CS4)n(-c4ccc(Cl)cc4)n3)c2c1
IC50 [1]: 39.4 µM | IC50 [2]: 20.9 µM | IC50 [3]: 11.3 µM | IC50 [4]: 11.2 µM

Compound: COc1ccc2[nH]cc(-c3cc(/N=C4/NC(=O)CS4)n(-c4cccc(Cl)c4)n3)c2c1
IC50 at 48 h [5]: 21.7 µM | IC50 [1]: > 50 µM | IC50 [2]: 22.6 µM | IC50 [3]: 6.22 µM | IC50 [4]: 10.8 µM

Compound: CCc1ccccc1-n1nc(-c2cn(C)c3ccccc23)cc1/N=C1/NC(=O)CS1
IC50 [1]: > 50 µM | IC50 [2]: 39.1 µM | IC50 [3]: 49.9 µM | IC50 [4]: > 50 µM

Compound: O=C1CS/C(=N\c2cc(-c3cn(Cc4ccccc4)c4ccccc34)nn2-c2ccc(Cl)cc2)N1
IC50 [1]: > 50 µM | IC50 [2]: 46.4 µM | IC50 [3]: > 50 µM | IC50 [4]: > 50 µM

Compound: CCc1ccccc1-n1nc(-c2cn(CC)c3ccc(Br)cc23)cc1/N=C1/NC(=O)CS1
IC50 [1]: > 50 µM | IC50 [2]: 33.9 µM | IC50 [3]: 34.3 µM | IC50 [4]: > 50 µM

Compound: CCc1ccccc1-n1nc(-c2cn(C)c3ccc(Br)cc23)cc1/N=C1/NC(=O)CS1
IC50 [1]: > 50 µM | IC50 [2]: > 50 µM | IC50 [3]: > 50 µM | IC50 [4]: > 50 µM

Compound: Cn1cc(-c2cc(/N=C3/NC(=O)CS3)n(-c3ccc(C#N)cc3)n2)c2ccccc21
IC50 [1]: > 50 µM | IC50 [2]: 37.2 µM | IC50 [3]: 22.7 µM | IC50 [4]: 25.1 µM

Compound: Cn1cc(-c2cc(/N=C3/NC(=O)CS3)n(-c3cccc(Cl)c3)n2)c2cc(Br)ccc21
IC50 [1]: 26 µM | IC50 [2]: 32.8 µM | IC50 [3]: 17 µM | IC50 [4]: 20.7 µM

Compound: Cn1cc(-c2cc(/N=C3/NC(=O)CS3)n(-c3ccc(C#N)cc3)n2)c2cc(Br)ccc21
IC50 [1]: 10.6 µM | IC50 [2]: > 50 µM | IC50 [3]: > 50 µM | IC50 [4]: 37.3 µM

Compound: COc1ccc2c(c1)c(-c1cc(/N=C3/NC(=O)CS3)n(-c3ccc(Cl)cc3)n1)cn2Cc1ccccc1
IC50 [1]: > 50 µM | IC50 [2]: > 50 µM | IC50 [3]: > 50 µM | IC50 [4]: > 50 µM

Compound: Cn1cc(-c2cc(/N=C3/NC(=O)CS3)n(-c3cccc(Cl)c3)n2)c2ccccc21
IC50 [1]: > 50 µM | IC50 [2]: 22.9 µM | IC50 [3]: 26.1 µM | IC50 [4]: 23.6 µM

Compound: CCn1cc(-c2cc(/N=C3/NC(=O)CS3)n(-c3ccc(Cl)cc3)n2)c2cc(Br)ccc21
IC50 [1]: 18.4 µM | IC50 [2]: 33.7 µM | IC50 [3]: 24.9 µM | IC50 [4]: > 50 µM

Compound: CCc1ccccc1-n1nc(-c2c[nH]c3ccccc23)cc1/N=C1/NC(=O)CS1
IC50 at 48 h [5]: 14.8 µM | IC50 [1]: 18.5 µM | IC50 [2]: 25.3 µM | IC50 [3]: 23.2 µM | IC50 [4]: 36.8 µM

Compound: N#Cc1ccc(-n2nc(-c3c[nH]c4ccccc34)cc2/N=C2/NC(=O)CS2)cc1
IC50 [1]: > 50 µM | IC50 [2]: 34 µM | IC50 [3]: 25.4 µM | IC50 [4]: > 50 µM

Compound: Cn1cc(-c2cc(/N=C3/NC(=O)CS3)n(-c3ccc(Cl)cc3)n2)c2cc(Br)ccc21
IC50 at 48 h [5]: > 50 µM | IC50 [1]: 11.3 µM | IC50 [2]: 19.2 µM | IC50 [3]: 26.9 µM | IC50 [4]: 13.5 µM

Compound: CCn1cc(-c2cc(/N=C3/NC(=O)CS3)n(-c3ccc(C#N)cc3)n2)c2ccccc21
IC50 at 48 h [5]: > 50 µM | IC50 [1]: 18.6 µM | IC50 [2]: 39.2 µM | IC50 [3]: 25 µM | IC50 [4]: > 50 µM

Compound: CCn1cc(-c2cc(/N=C3/NC(=O)CS3)n(-c3ccc(C#N)cc3)n2)c2cc(Br)ccc21
IC50 [1]: 11 µM | IC50 [2]: 36.6 µM | IC50 [3]: 32.1 µM | IC50 [4]: > 50 µM

Compound: CCn1cc(-c2cc(/N=C3/NC(=O)CS3)n(-c3cccc(Cl)c3)n2)c2ccccc21
IC50 [1]: 21.2 µM | IC50 [2]: 26 µM | IC50 [3]: 26 µM | IC50 [4]: > 50 µM

Compound: Cn1cc(-c2cc(/N=C3/NC(=O)CS3)n(-c3ccc(Cl)cc3)n2)c2ccccc21
IC50 [1]: > 50 µM | IC50 [2]: 30.2 µM | IC50 [3]: > 50 µM | IC50 [4]: > 50 µM

Compound: N#Cc1ccc(-n2nc(-c3cn(Cc4ccccc4)c4ccccc34)cc2/N=C2/NC(=O)CS2)cc1
IC50 [1]: > 50 µM | IC50 [2]: 22.3 µM | IC50 [3]: > 50 µM | IC50 [4]: 33.1 µM

inhibition [6]: 60%
Compound: CC(=O)O[C@H]1C(=O)[C@@]2(C)[C@H]([C@H](OC(=O)c3ccccc3)[C@]3(O)C[C@H](OC(=O)[C@H](O)[C@@H](NC(=O)c4ccccc4)c4ccccc4)C(C)=C1C3(C)C)[C@]1(OC(C)=O)CO[C@@H]1C[C@@H]2O

Compound: O=C1CS/C(=N\c2cc(-c3c[nH]c4ccccc34)nn2-c2ccccc2)N1
IC50 at 48 h [5]: > 50 µM | IC50 [1]: > 50 µM | IC50 [2]: 22.5 µM | IC50 [3]: 34 µM | IC50 [4]: > 50 µM

Compound: O=C1CS/C(=N\c2cc(-c3cn(Cc4ccccc4)c4ccccc34)nn2-c2cccc(Cl)c2)N1
IC50 at 48 h [5]: > 50 µM | IC50 [1]: > 50 µM | IC50 [2]: > 50 µM | IC50 [3]: > 50 µM | IC50 [4]: > 50 µM

Compound: CCc1ccccc1-n1nc(-c2cn(CC)c3ccccc23)cc1/N=C1/NC(=O)CS1
IC50 [1]: > 50 µM | IC50 [2]: 33 µM | IC50 [3]: > 50 µM | IC50 [4]: 19.8 µM

Compound: CCc1ccccc1-n1nc(-c2c[nH]c3ccc(OC)cc23)cc1/N=C1/NC(=O)CS1
IC50 at 48 h [5]: 32 µM | IC50 [1]: 10.8 µM | IC50 [2]: 25.8 µM | IC50 [3]: > 50 µM | IC50 [4]: 18 µM

Compound: CCn1cc(-c2cc(/N=C3/NC(=O)CS3)n(-c3ccc(Cl)cc3)n2)c2cc(OC)ccc21
IC50 at 48 h [5]: > 50 µM | IC50 [1]: 14.2 µM | IC50 [2]: 48.1 µM | IC50 [3]: > 50 µM | IC50 [4]: > 50 µM

Compound: CCN(CC)CCNC(=O)c1c(C)[nH]c(/C=C2\C(=O)Nc3ccc(F)cc32)c1C [SUNITINIB]
Activity [7]: 76.33% | Activity [8]: 5.09% | Activity [9]: 17.92% | IC50 at 48 h [5]: 6.09 µM | IC50 [1]: 15.3 µM | IC50 [2]: 5.73 µM | IC50 [3]: 4.13 µM | IC50 [4]: 10.7 µM

— ChEMBL document CHEMBL5252634, “Design, synthesis and in vitro cytotoxicity evaluation of indolo-pyrazoles grafted with thiazolidinone as tubulin polymerization inhibitors” (RSC Med Chem, 2023)
